Assay [1] is described as follows: Binding affinity to HCV envelope glycoprotein E2 by surface plasmon resonance assay. Further details: species or system Hepacivirus hominis. In a few lines: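 Surface plasmon resonance on a Biacore 1000 measured binding of E2 protein to the peptides. K_on and K_off were calculated from the association and dissociation phases of the best-fitted binding curves.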
In general terms: SPR reads the build-up and loss of mass on a sensor chip optically.

The subject of assay [2] is Hepacivirus hominis. The assay can be described thus: Inhibition of HCV envelope glycoprotein E2 to human Huh 7.5.1 cells after 1 hr by flow cytometry relative to control. In a few lines: (§1)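 E2 protein (0.25 μg) was preincubated with peptide (250 nM, or a concentration series), 120 nM CD81, 50 IU heparin, or combinations in 100 μl PBS for 1 h at 37°C. The mix was added to 1 × 10⁶ Huh-7.5.1 cells for 30 min at 37°C. Cell-bound E2 was stained with anti-E2 polyclonal and PE anti-rabbit IgG and measured by flow cytometry. Percent inhibition was calculated (means ± SEM, 3–4 experiments).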
(Flow cytometry measures light scatter and fluorescence of single cells or particles in a stream.)

Assay [3] has as its system Hepacivirus hominis. The assay can be described thus: Inhibition of HCV envelope glycoprotein E2 to human Huh 7.5.1 cells after 1 hr by flow cytometry. The method, boiled down:
as §1

For assay [4], the system named is Hepatitis C virus. Kind of assay: Antiviral activity against HCV 2a JFH-1 in human Huh 7.5.1 cells assessed as inhibition of viral infection at 100 to 500 nM after 4 hrs by immunofluorescence staining. It counts as functional, organism-based. The settings on record: Hepacivirus hominis, in the assay text read “after overnight incubation” for “after 4 hrs”. The method, boiled down:
(§2)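 Cells were washed and E2 was read out in two ways. Western blot used anti-E2 with β-actin as the internal control. Immunofluorescence used 4% paraformaldehyde fixation, rabbit anti-E2 with FITC anti-rabbit IgG for 4 h, and PI nuclear stain. Mean fluorescence was measured by confocal microscopy (means ± SEM, three experiments).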

In assay [5] the test system is Hepatitis C virus subtype 1a. Kind of assay: Binding affinity to HCV 1a envelope glycoprotein E2. The method, boiled down: (§3)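 HepG2 cells stably expressing E1E2 of genotypes 1–6 were established by G418 selection, with parental HepG2 as control. E2 of each genotype was detected with the selected peptide (means ± SEM, three independent experiments).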
The test system of assay [6] is Hepatitis C virus subtype 2a. The assay can be described thus: Binding affinity to HCV 2a envelope glycoprotein E2. The method, boiled down: as §3
Assay [7] relates to CT26. Kind of assay: Inhibition of HCV envelope glycoprotein E2 to […] cells expressing CD81 after 1 hr by flow cytometry. It counts as cell-based. The settings on record: Hepacivirus hominis.
In assay [8] the test system is Hepacivirus hominis. The assay can be described thus: Binding affinity to HCV GST-tagged envelope glycoprotein E2 after 1 hr by ELISA. In a few lines:
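Indirect ELISA on wells coated with 0.3 nM E2-GST or GST (4°C, 7 h) and blocked with 2% BSA (37°C, 2 h). Biotin-labelled peptide at various concentrations was added for 30 min at 37°C, then HRP-streptavidin (1:1,000) for 1 h at 37°C. Signal was developed with o-phenylenediamine and read at 450 nm.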

A further assay relates to Hepatitis C virus JFH-1. Kind of assay: Binding affinity to HCV 2a JFH-1 viral particle after 1 hr by indirect ELISA. In a few lines: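 Wells were coated with 3 × 10⁵ JFH-1 HCVcc particles per well in carbonate buffer pH 9.6 (7 h, 4°C) and blocked with 1% BSA at 4°C overnight. Control culture medium served as comparison. Biotin-labelled peptide at different concentrations was incubated 30 min at 37°C, followed by HRP-streptavidin (1:1,000) for 1 h at 37°C. Signal was developed with o-phenylenediamine and read at A450 (triplicates; six experiments).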
A general note: In an ELISA, binding on a coated surface is turned into a signal by an enzyme label.

Assay [9] relates to Hepatitis C virus. Kind of assay: Binding affinity to HCV in virus infected patient serum after 1 hr by sandwich ELISA. As to conditions: Hepacivirus hominis. In a few lines: (§4)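 Sandwich ELISA with wells coated with 0.3 nM peptide and blocked with 2% BSA at 4°C overnight. Serum (100 μl) from HCV antibody/RNA-positive patients (n = 50) or negative healthy donors (n = 55) was incubated 30 min at 37°C. Captured particles were detected with rabbit anti-E2 polyclonal (1:150, 1 h, 37°C), then HRP-labelled reagent, read at A450, and analysed by a nonparametric method.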

In assay [10] the test system is Hepatitis C virus. Kind of assay: Binding affinity to HCV in […] healthy human serum after 1 hr by sandwich ELISA. It counts as cell-free. As to conditions: Hepacivirus hominis. In a few lines: as §4
The subject of assay [11] is CT26. The assay can be described thus: Inhibition of HCV envelope glycoprotein E2 to […] cells expressing SR-B1 after 1 hr by flow cytometry. It counts as cell-based. The settings on record: Hepacivirus hominis.
Assay [12] concerns CT26. The assay can be described thus: Inhibition of HCV envelope glycoprotein E2 to […] cells expressing CLDN1 after 1 hr by flow cytometry. It counts as cell-based. The settings on record: Hepacivirus hominis.
The test system of assay [13] is CT26. Kind of assay: Inhibition of HCV envelope glycoprotein E2 to […] cells expressing OCLN after 1 hr by flow cytometry. It counts as cell-based. As to conditions: Hepacivirus hominis.
Assay [14] relates to Hepatitis C virus. Kind of assay: Antiviral activity against HCV 2a JFH-1 in human Huh 7.5.1 cells assessed as inhibition of viral infection at 100 to 500 nM after 4 hrs by Western blotting. In kind it is functional, organism-based. As to conditions: Hepacivirus hominis. The method, boiled down: as §2
In assay [15] the test system is Hepatitis C virus. Kind of assay: Antiviral activity against HCV 2a JFH-1 in human Huh 7.5.1 cells cytoplasm assessed as inhibition of viral infection at 100 to 500 nM after 4 hrs by immunofluorescence staining. The settings on record: Hepacivirus hominis. It counts as functional, organism-based. In a few lines: as §2
Assay [16] concerns Hepatitis C virus. Kind of assay: Antiviral activity against HCV 2a JFH-1 in human Huh 7.5.1 cells cytoplasm assessed as inhibition of viral infection at 100 to 500 nM after 4 hrs by RT-PCR analysis. In kind it is functional, organism-based. As to conditions: Hepacivirus hominis, in the assay text read “after overnight incubation” for “after 4 hrs”. In a few lines: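 Huh-7.5.1 cells (4.5 × 10⁵/well) were co-cultured overnight at 37°C with 200 μl (7 × 10⁷ copies) of JFH-1 HCVcc and peptide at different final concentrations. After washing in DEPC-PBS, total RNA was extracted with Trizol and reverse transcribed. Intracellular HCV RNA was quantified by real-time PCR using 5′ NCR primers and normalized to GAPDH mRNA (means ± SEM, three experiments).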

Assay [17] concerns Hepatitis C virus. The assay can be described thus: Binding affinity to HCV 1b envelope glycoprotein E2. The settings on record: Hepatitis C virus subtype 1b. In a few lines:
as §3

Assay [18] deals with Hepatitis C virus subtype 3a. The assay can be described thus: Binding affinity to HCV 3a envelope glycoprotein E2. The method, boiled down: as §3
In assay [19] the test system is Hepatitis C virus subtype 5a. Kind of assay: Binding affinity to HCV 5a envelope glycoprotein E2. The method, boiled down: as §3
Assay [20] relates to Hepatitis C virus subtype 6a. The assay can be described thus: Binding affinity to HCV 6a envelope glycoprotein E2. The method, boiled down: as §3
The test system of assay [21] is Hepatitis C virus subtype 4a. Kind of assay: Binding affinity to HCV 4a envelope glycoprotein E2. In a few lines: as §3
The subject of assay [22] is Hepacivirus hominis. The assay can be described thus: Ratio of binding affinity for HCV 1a envelope glycoprotein E2 to binding affinity for HCV 3a envelope glycoprotein E2. In a few lines: as §3
The subject of assay [23] is Hepacivirus hominis. The assay can be described thus: Ratio of binding affinity for HCV 1a envelope glycoprotein E2 to binding affinity for HCV 4a envelope glycoprotein E2. In a few lines: as §3
The test system of assay [24] is Hepacivirus hominis. Kind of assay: Ratio of binding affinity for HCV 1a envelope glycoprotein E2 to binding affinity for HCV 5a envelope glycoprotein E2. In a few lines:
as §3

The subject of assay [25] is Hepacivirus hominis. Kind of assay: Ratio of binding affinity for HCV 1a envelope glycoprotein E2 to binding affinity for HCV 6a envelope glycoprotein E2. The method, boiled down: as §3
Assay [26] deals with Hepacivirus hominis. Kind of assay: Ratio of binding affinity for HCV 1b envelope glycoprotein E2 to binding affinity for HCV 3a envelope glycoprotein E2. The method, boiled down:
as §3

The subject of assay [27] is Hepacivirus hominis. Kind of assay: Ratio of binding affinity for HCV 1b envelope glycoprotein E2 to binding affinity for HCV 4a envelope glycoprotein E2. The method, boiled down: as §3
Assay [28] deals with Hepacivirus hominis. Kind of assay: Ratio of binding affinity for HCV 1b envelope glycoprotein E2 to binding affinity for HCV 5a envelope glycoprotein E2. The method, boiled down: as §3
The test system of assay [29] is Hepacivirus hominis. The assay can be described thus: Ratio of binding affinity for HCV 1b envelope glycoprotein E2 to binding affinity for HCV 6a envelope glycoprotein E2. The method, boiled down:
as §3

Assay [30] concerns Hepacivirus hominis. Kind of assay: Ratio of binding affinity for HCV 2a envelope glycoprotein E2 to binding affinity for HCV 3a envelope glycoprotein E2. In a few lines:
as §3

Assay [31] relates to Hepacivirus hominis. The assay can be described thus: Ratio of binding affinity for HCV 2a envelope glycoprotein E2 to binding affinity for HCV 4a envelope glycoprotein E2. The method, boiled down: as §3
Assay [32] deals with Hepacivirus hominis. The assay can be described thus: Ratio of binding affinity for HCV 2a envelope glycoprotein E2 to binding affinity for HCV 5a envelope glycoprotein E2. In a few lines:
as §3

For assay [33], the system named is Hepacivirus hominis. Kind of assay: Ratio of binding affinity for HCV 2a envelope glycoprotein E2 to binding affinity for HCV 6a envelope glycoprotein E2. The method, boiled down: as §3

SMILES strings stand for the structures. Activity calls are given as the source filed them. The calls are words filed in the database; no cut-off is given here. Where a SMILES comes first, the peptide text is derived from it.

As a reminder, the Kd is the equilibrium constant for the complex coming apart.

For `N=C(N)NCCC[C@H](NC(=O)CNC(=O)[C@H](Cc1ccccc1)NC(=O)CN)C(=O)N[C@@H](Cc1ccc(O)cc1)C(=O)N[C@@H](CCCNC(=N)N)C(=O)N[C@@H](CCCNC(=N)N)C(=O)N[C@@H](Cc1cnc[nH]1)C(=O)NCC(=O)N[C@@H](CO)C(=O)N1CCC[C@H]1C(=O)N[C@@H](Cc1c[nH]c2ccccc12)C(=O)O` (H-GFGRYRRHGSPW-OH), the dissociation constant Kd in [1] (read-out: Kd) worked out at 0.05 µM. For the same compound, the cell-bound E2 remaining with Hepacivirus hominis [2] turned out to be 32%.

Take `CC[C@H](C)[C@H](NC(=O)[C@@H](NC(=O)[C@H](CC(C)C)NC(=O)[C@@H](NC(=O)[C@H](CO)NC(=O)[C@@H](N)CC(C)C)C(C)C)C(C)C)C(=O)N[C@@H](CO)C(=O)N[C@@H](CCSC)C(=O)N[C@@H](Cc1ccccc1)C(=O)N[C@@H](CC(N)=O)C(=O)N[C@@H](C)C(=O)N[C@H](C(=O)O)C(C)C` (H-LSVLVISMFNAV-OH): in [1], the Kd entry is recorded as “Not Active”. Further, in the assay with Hepacivirus hominis [2], the cell-bound E2 remaining amounted to 30%.

Consider `CC[C@H](C)[C@H](NC(=O)[C@H](C)NC(=O)[C@@H](N)CCSC)C(=O)NCC(=O)N1CCC[C@H]1C(=O)N[C@@H](Cc1ccc(O)cc1)C(=O)N1CCC[C@H]1C(=O)N[C@@H](C)C(=O)N[C@@H](CS)C(=O)NCC(=O)N[C@@H](CO)C(=O)NCC(=O)O` (H-MAIGPYPACGSG-OH), for which, in assay [1] (read-out: Kd), the Kd turned out to be 0.043 µM. In the assay on Hepacivirus hominis [2], this compound gave a cell-bound E2 remaining of 7%. The inhibition result with Hepacivirus hominis [3] is “Dose-dependent effect”.

As to `CSCC[C@H](NC(=O)[C@@H](NC(=O)[C@H](CC(C)C)NC(=O)[C@@H]1CCCN1C(=O)[C@H](Cc1c[nH]c2ccccc12)NC(=O)[C@H](CC(N)=O)NC(=O)[C@H](CCCNC(=N)N)NC(=O)[C@H](Cc1cnc[nH]1)NC(=O)[C@H](CCCNC(=N)N)NC(=O)[C@H](C)NC(=O)[C@@H](N)CCSC)C(C)C)C(=O)N[C@H](C(=O)O)C(C)C` (H-MARHRNWPLVMV-OH), the Activity result with Hepatitis C virus [4], in the assay on Hepacivirus hominis [8], in the assay on Hepatitis C virus JFH-1 and with Hepatitis C virus [14] was “Dose-dependent effect” in each case. For the same compound, the outcome (in [5]; in assay [6]; in the assay on Hepatitis C virus [9]; with Hepatitis C virus [15]; with Hepatitis C virus [16]; in the assay on Hepatitis C virus [17]) was Active. The result in [18], in [19], in assay [20] and in [21] was Active. Also, the inhibition result with CT26 [7] was “Active”. Moreover, in assay [1] (read-out: Kd), the Kd worked out at 0.019 µM. The outcome with Hepatitis C virus [10] was inactive. For the same compound, the inhibition result in the assay on CT26 [11], in the assay on CT26 [12] and in the assay on CT26 [13] was “inactive” throughout. The inhibition entry in the assay on Hepacivirus hominis [3] is “Dose-dependent effect”. Also, the Ratio in the assay with Hepacivirus hominis [22], in the assay on Hepacivirus hominis [23], with Hepacivirus hominis [24], with Hepacivirus hominis [25], with Hepacivirus hominis [26] and with Hepacivirus hominis [27] was 2 each time. Besides, the Ratio in the assay with Hepacivirus hominis [28], with Hepacivirus hominis [29], in the assay with Hepacivirus hominis [30], in the assay with Hepacivirus hominis [31], in the assay with Hepacivirus hominis [32] and in the assay with Hepacivirus hominis [33] was 2 each time.

These data come from ChEMBL document CHEMBL1687759, “Functional selection of hepatitis C virus envelope E2-binding Peptide ligands by using ribosome display” (Antimicrob Agents Chemother, 2010).
